In ChEMBL document CHEMBL3259545, “Novel pyrrolobenzoxaboroles: design, synthesis, and biological evaluation against Trypanosoma brucei” (Eur J Med Chem, 2014):
Values after ≈ are worked out from the molar mass of the structure shown. Active and inactive are the calls of the source. No cut-off for these calls is given here.

Columns and labels:
L929 = assay: Cytotoxicity against mouse L929 cells assessed as cell viability after 72 hrs by alamar blue assay; assay type: cell-based; details: L929, 72 h
Procedure, shortened: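 L929 mouse fibroblasts grown in DMEM with 10% FBS and 1% penicillin/streptomycin, kept sub-confluent. Seeded from a 1 × 10⁴/mL suspension, attached overnight, then medium renewed and DMSO-diluted compounds added. Incubated 72 h at 37 °C, 5% CO₂. Resazurin added for another 3–4 h, fluorescence read at ex 544/em 590 nm.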

[1] = test system: Trypanosoma brucei brucei; assay: Antitrypanosomal activity against Trypanosoma brucei brucei 427 after 72 hrs by alamar blue assay; assay type: functional, organism-based; details: Trypanosoma brucei, 427, 72 h
Procedure, shortened: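 Bloodstream T. b. brucei 427 kept in log phase in HMI-9 with 10% FBS, 10% Serum Plus and penicillin/streptomycin, subcultured every 2–3 days. Final density 1.0 × 10⁵/mL with 0.4% DMSO, exposed to serially diluted compounds for 72 h at 37 °C, 5% CO₂. Resazurin added for another 2–4 h, fluorescence read at ex 544/em 590 nm. IC50 from sigmoidal fits of triplicate points.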

[2] = test system: Trypanosoma brucei brucei; assay: Trypanocidal activity against bloodstream stage of Trypanosoma brucei brucei infected in acute BALB/c mouse assessed as animal survival rate at 50 mg/kg, ip bid administered for 5 days initiated 24 hrs post infection; assay type: functional; details: route intraperitoneal
Procedure, shortened: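 Female BALB/c mice infected i.p. with 600 T. b. brucei 221 bloodstream parasites; from 24 h post-infection, dosed 50 mg/kg i.p. twice daily for 5 days in 5% ethanol/45% sterile deionized water/50% PEG400. Parasitaemia was checked on trypan-blue-stained tail-vein blood smears every other day for 10 days, then weekly; survival was followed to day 30.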

[3] = test system: Trypanosoma brucei brucei; assay: Trypanocidal activity against bloodstream stage of Trypanosoma brucei brucei infected in acute BALB/c mouse assessed as clearance of blood parasite on day 30 at 50 mg/kg, ip bid administered for 5 days initiated 24 hrs post infection; assay type: functional; details: route intraperitoneal
Procedure, shortened: (§1)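 Female BALB/c mice infected i.p. with 600 T. b. brucei 221 parasites. Starting 24 h after infection, compounds were given i.p. at 50 mg/kg twice daily for 5 days, in 5% ethanol/45% water/50% PEG400. Untreated mice served as controls. Parasitemia was checked by trypan-blue-stained tail-vein blood smears every other day for ten days, then weekly, with survival followed to day 30.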

[4] = test system: Trypanosoma brucei brucei; assay: Trypanocidal activity against bloodstream stage of Trypanosoma brucei brucei infected in acute BALB/c mouse assessed as extension of animal survival at 50 mg/kg, ip bid administered for 5 days initiated 24 hrs post infection; assay type: functional, organism-based; parameters: dose 50 mg/kg; procedure, shortened: as §1

SMILES | IC50 (L929) [µg/mL] | IC50 [1] [µg/mL] | survival at 50 mg/kg [2] [%] | Activity [3] [%] | Activity [4]
Nc1ccc(C(=O)c2ccn(-c3ccc4c(c3)B(O)OC4)c2)cc1 | 3.9 (≈ 12.3 µM) | 0.03 (≈ 0.0943 µM) | 100 | 100 | 
O=C(O)c1cccn1-c1ccc2c(c1)B(O)OC2 | > 10 | 0.13 (≈ 0.535 µM) |  |  | 
O=C(c1ccc(O)cc1)c1ccn(-c2ccc3c(c2)B(O)OC3)c1 | > 10 | 0.06 (≈ 0.188 µM) |  |  | Active
OB1OCc2ccc(-n3cc(Sc4ccccc4O)c4ccccc43)cc21 | > 10 | > 5 |  |  | 
O=C(c1ccccc1)c1ccn(-c2ccc3c(c2)B(O)OC3)c1 | > 10 | 0.09 (≈ 0.297 µM) | 100 | 100 | 
OB1OCc2ccc(-n3cccc3Sc3ccc(Cl)cc3)cc21 | > 10 | 1.16 (≈ 3.4 µM) |  |  | 
Cc1ccsc1C(=O)c1ccn(-c2ccc3c(c2)B(O)OC3)c1 | > 10 | 0.11 (≈ 0.34 µM) |  |  | 
OB1OCc2ccc(-n3cc(Sc4ccc5ccccc5c4)c4ccccc43)cc21 | > 10 | > 5 |  |  | 
Cc1cccc(C(=O)c2ccn(-c3ccc4c(c3)B(O)OC4)c2)c1 | > 10 | 0.09 (≈ 0.284 µM) |  |  | 
Cc1ccc(C(=O)c2ccn(-c3ccc4c(c3)B(O)OC4)c2)s1 | > 10 | 0.07 (≈ 0.217 µM) | 100 | 100 | 
O=C(c1ccn(-c2ccc3c(c2)B(O)OC3)c1)c1ccc(Cl)cc1Cl | > 10 | 1.12 (≈ 3.01 µM) |  |  | 
O=C(c1cccc(Cl)c1)c1ccn(-c2ccc3c(c2)B(O)OC3)c1 | > 10 | 0.35 (≈ 1.04 µM) |  |  | 
OB1OCc2ccc(-n3cc(Sc4cccc(Cl)c4)c4ccccc43)cc21 | > 10 | > 5 |  |  | 
O=C(c1ccccc1Cl)c1cccn1-c1ccc2c(c1)B(O)OC2 | > 10 | 0.7 (≈ 2.07 µM) |  |  | 
O=C(c1ccn(-c2ccc3c(c2)B(O)OC3)c1)c1cccc2ccccc12 | 5.59 (≈ 15.8 µM) | 0.4 (≈ 1.13 µM) |  |  | 
O=C(c1ccc(Cl)cc1)c1ccn(-c2ccc3c(c2)B(O)OC3)c1 | > 10 | 0.21 (≈ 0.622 µM) |  |  | 
O=C(c1ccc(CO)cc1)c1ccn(-c2ccc3c(c2)B(O)OC3)c1 | 9.31 (≈ 27.9 µM) | 0.04 (≈ 0.12 µM) |  |  | 
O=C(NCc1ccccc1)c1cccn1-c1ccc2c(c1)B(O)OC2 | > 10 | 0.8 (≈ 2.41 µM) |  |  | 
O=C(c1ccccc1)c1ccn(-c2ccc3c(c2)C(O)OC3)c1 (centres undefined) | 8.18 (≈ 26.8 µM) | > 5 |  |  | 
NCc1ccc(C(=O)c2ccn(-c3ccc4c(c3)B(O)OC4)c2)cc1 | > 10 | 0.18 (≈ 0.542 µM) |  |  | 
CC(=O)c1ccn(-c2ccc3c(c2)B(O)OC3)c1 | > 10 | 0.56 (≈ 2.32 µM) |  |  | 

SMILES | IC50 (L929) [µg/mL] | IC50 [1] [µg/mL] | survival at 50 mg/kg [2] [%] | Activity [3] [%] | Activity [4]
OB1OCc2ccc(-n3cc(Sc4ccc(O)cc4)c4ccccc43)cc21 | > 10 | > 5 |  |  | 
NCCCC(=O)c1ccn(-c2ccc3c(c2)B(O)OC3)c1 | > 10 | 4.02 (≈ 14.1 µM) |  |  | 
O=C(CCCN1C(=O)c2ccccc2C1=O)c1ccn(-c2ccc3c(c2)B(O)OC3)c1 | > 10 | 0.72 (≈ 1.74 µM) |  |  | 
COc1ccc(Sc2cn(-c3ccc4c(c3)B(O)OC4)c3ccccc23)cc1 | > 10 | > 5 |  |  | 
O=C(c1ccc(F)cc1)c1cccn1-c1ccc2c(c1)B(O)OC2 | > 10 | 0.4 (≈ 1.25 µM) |  |  | 
OB1OCc2ccc(-n3ccc(Cc4ccccc4)c3)cc21 | > 10 | 2.17 (≈ 7.5 µM) |  |  | 
OB1OCc2ccc(-n3cccc3Sc3ccccc3Cl)cc21 | > 10 | 2.89 (≈ 8.46 µM) |  |  | 
OB1OCc2ccc(-n3cccc3Sc3ccc(Cl)c(Cl)c3)cc21 | > 10 | > 5 |  |  | 
O=C(NCCc1ccccc1)c1cccn1-c1ccc2c(c1)B(O)OC2 | > 10 | 0.68 (≈ 1.96 µM) |  |  | 
O=C(c1ccccc1)c1ccn(-c2ccccc2)c1 | > 10 | > 5 |  |  | 
CNC(=O)c1cccn1-c1ccc2c(c1)B(O)OC2 | > 10 | 0.86 (≈ 3.36 µM) |  |  | 
O=C(c1ccn(-c2ccc3c(c2)B(O)OC3)c1)C1CCCCC1 | > 10 | 0.13 (≈ 0.42 µM) |  |  | 
Cc1ccc(C(=O)c2ccn(-c3ccc4c(c3)B(O)OC4)c2)cc1 | > 10 | 0.08 (≈ 0.252 µM) |  |  | 
OB1OCc2ccc(-n3cc(Sc4ccc(Cl)cc4)c4ccccc43)cc21 | > 10 | > 5 |  |  | 
O=[N+]([O-])c1ccc(Sc2cn(-c3ccc4c(c3)B(O)OC4)c3ccccc23)cc1 | > 10 | > 5 |  |  | 
CC(=O)c1cccn1-c1ccc2c(c1)B(O)OC2 | > 10 | 0.69 (≈ 2.86 µM) |  |  | 
COc1ccc(C(=O)c2ccn(-c3ccc4c(c3)B(O)OC4)c2)cc1 | > 10 | 0.11 (≈ 0.33 µM) |  |  | 
O=C(NC1CCCCC1)c1cccn1-c1ccc2c(c1)B(O)OC2 | > 10 | 2.85 (≈ 8.79 µM) |  |  | 
Cc1ccccc1C(=O)c1ccn(-c2ccc3c(c2)B(O)OC3)c1 | > 10 | 0.56 (≈ 1.77 µM) |  |  | 
CCCCCC(=O)c1ccn(-c2ccc3c(c2)B(O)OC3)c1 | > 10 | 0.09 (≈ 0.303 µM) |  |  | 
COc1cc(C(=O)c2ccn(-c3ccc4c(c3)B(O)OC4)c2)cc(OC)c1OC | 1.15 (≈ 2.92 µM) | 0.16 (≈ 0.407 µM) |  |  | 

SMILES | IC50 (L929) [µg/mL] | IC50 [1] [µg/mL] | survival at 50 mg/kg [2] [%] | Activity [3] [%] | Activity [4]
O=C(c1ccc(Cl)cc1Cl)c1cccn1-c1ccc2c(c1)B(O)OC2 | > 10 | 1.43 (≈ 3.84 µM) |  |  | 
O=C(Cc1ccccc1)c1ccn(-c2ccc3c(c2)B(O)OC3)c1 | > 10 | 0.29 (≈ 0.914 µM) |  |  | 
CCCNC(=O)c1cccn1-c1ccc2c(c1)B(O)OC2 | > 10 | 3.21 (≈ 11.3 µM) |  |  | 
OB1OCc2ccc(-n3cc(Sc4ccc(F)cc4)c4ccccc43)cc21 | > 10 | > 5 |  |  | 
OB1OCc2ccc(-n3cccc3)cc21 | > 10 | 1.98 (≈ 9.95 µM) |  |  | 
COc1ccc([S+]([O-])c2cn(-c3ccc4c(c3)B(O)OC4)c3ccccc23)cc1 (centres undefined) | > 10 | 1.56 (≈ 3.87 µM) |  |  | 
O=C(c1ccn(-c2ccc3c(c2)B(O)OC3)c1)c1cccs1 | > 10 | 0.08 (≈ 0.259 µM) |  |  | 
O=C(c1ccccc1)c1cccn1-c1ccc2c(c1)B(O)OC2 | > 10 | 0.34 (≈ 1.12 µM) |  |  | 
OB1OCc2ccc(-n3cc(Sc4ccc(Cl)c(Cl)c4)c4ccccc43)cc21 | > 10 | > 5 |  |  | 
COc1ccc(CNC(=O)c2cccn2-c2ccc3c(c2)B(O)OC3)cc1 | > 10 | 0.7 (≈ 1.93 µM) |  |  | 
O=C(c1ccn(-c2ccc3c(c2)B(O)OC3)c1)c1ccccc1Cl | > 10 | 0.28 (≈ 0.829 µM) |  |  | 
O=C(c1ccc(F)cc1)c1ccn(-c2ccc3c(c2)B(O)OC3)c1 | > 10 | 0.16 (≈ 0.498 µM) |  |  | 
O=C(CCc1ccccc1)c1ccn(-c2ccc3c(c2)B(O)OC3)c1 | > 10 | 0.19 (≈ 0.574 µM) |  |  | 
CCNC(=O)c1cccn1-c1ccc2c(c1)B(O)OC2 | > 10 | 1.85 (≈ 6.85 µM) |  |  | 
CCCC(=O)c1ccn(-c2ccc3c(c2)B(O)OC3)c1 | > 10 | 0.11 (≈ 0.409 µM) |  |  | 
CC(=O)OCc1ccc(C(=O)c2ccn(-c3ccc4c(c3)B(O)OC4)c2)cc1 | 10 (≈ 26.7 µM) | 0.03 (≈ 0.08 µM) |  |  | 
COc1ccccc1C(=O)c1ccn(-c2ccc3c(c2)B(O)OC3)c1 | > 10 | 0.17 (≈ 0.51 µM) |  |  | 
OB1OCc2ccc(-n3ccc4ccccc43)cc21 | > 10 | > 5 |  |  | 
COc1ccc(S(=O)(=O)c2cn(-c3ccc4c(c3)B(O)OC4)c3ccccc23)cc1 | > 10 | > 5 |  |  | 
